Source: ChEMBL document CHEMBL1156509, “Survival in the presence of antifungals: genome-wide expression profiling of Aspergillus niger in response to sublethal concentrations of caspofungin and fenpropimorph” (2007)
The source made the active and inactive calls. The rule behind the calls is not given here.

How the values were obtained:
Type in all cases: functional, organism-based
[1] = tested on: Aspergillus niger; experiment: Induction of GFP tagged PagsA-H2B expression in Aspergillus niger RD6.47 at 104.2 ug/mL by fluorescence microscopy
Method in brief: (§1)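 agsA promoter-GFP reporters, cytoplasmic (JvD1.1) or nuclear H2B-targeted (RD6.47). Germlings pre-grown 6 h at 37 °C in 2× CM, exposed 3 h at 30 °C to seven 2-fold dilutions. GFP levels were scored by fluorescence microscopy as 0 (basal), 1 (intermediate) or 2 (high). Controls: gpdA-H2B-GFP strain MA26.1 (positive), N402 (negative).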

[2] = tested on: Aspergillus niger; experiment: Induction of GFP tagged PagsA expression in Aspergillus niger JvD1.1 at 104.2 ug/mL by fluorescence microscopy; method in brief: as §1
[3] = tested on: Aspergillus niger; experiment: Antifungal activity against Aspergillus niger RD6.47 at 104.2 ug/mL by microtiter plate
Method in brief: (§2)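 Reporter conidia (2×10^4 per well) were pre-grown 6 h at 37 °C in 2× CM in glass-bottom plates. An equal volume of a 2-fold dilution series (seven concentrations) was added, then 3 h at 30 °C. Medium was discarded and adherent germlings imaged. Growth inhibition was scored 0/1/2 from hyphal length.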

[4] = tested on: Aspergillus niger; experiment: Antifungal activity against Aspergillus niger JvD1.1 at 104.2 ug/mL by microtiter plate; method in brief: as §2

Structure (SMILES): C[C@@H]1C[C@@H]([C@H](O)CC2CC(=O)NC(=O)C2)C(=O)[C@@H](C)C1
- Activity [1]: inactive
- Activity [2]: inactive
- Activity [3]: Active
- Activity [4]: Active

Structure (SMILES): Cc1cc(C2CC2)nc(Nc2ccccc2)n1
- Activity [1]: Active
- Activity [2]: Active

Structure (SMILES): Fc1ccc([C@]2(Cn3cncn3)O[C@H]2c2ccccc2Cl)cc1
- Activity [1]: inactive
- Activity [2]: inactive
- Activity [3]: inactive
- Activity [4]: inactive
